Screens from PubChem BioAssay.
SMARCA2 activ – activators of SMARCA2 function | activation, % at 9.1 µM | 1% of 370,000 active | AID 652017 | MG213 cells, MMTV-luciferase reporter, dexamethasone, overnight; in the data active = activation above about 7.8%;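 note: 0% = vehicle wells and 100% = reference activator wells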
NR2E3 ag-1 – activates human photoreceptor nuclear receptor NR2E3. GST-NR2E3/biotin-RetCOR TR-FRET, 1536-well. inhibition of corepressor binding, % at 4.78 µM. 0.12% of 320,000 active. AID 2300;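 active = percent inhibition above the cutoff of mean plus 3 SD of all tested compounds, set per screening campaign, cut at about 20% in these data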;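 note: 0% = DMSO wells and 100% = biotin wells as full block of FRET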
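System: GST-tagged NR2E3 plus biotinylated RetCOR corepressor; Buffer or medium: pH 7.5 Tris-based buffer; Probe or stimulus: RetCOR corepressor, biotinylated, 7 nM; Doses: compound at 4.8 µM, single dose; Schedule: 5 h incubation at 4 °C; Technique: time-resolved FRET; Evaluation: percent inhibition of TR-FRET ratio; Replication: one well per compound, singlicate testing.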
NR2E3 ag-2 – activates human NR2E3 receptor. Q9Y5X4. CHO-S Gal4-NCOR/VP16-NR2E3 two-hybrid, luciferase. inhibition of corepressor binding, % at 3.98 µM. 0.35% of 360,000 active. AID 602229;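 active = inhibition above the mean of all tested compounds plus 3 SD, cut at about 70% in these data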;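 note: 0% = DMSO with NR2E3 transfected cells and 100% = cells lacking NR2E3 construct; higher means lower luciferase signal from less NR2E3 corepressor binding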
JMJD2C inh – blocks human GASC-1 demethylase activity; GST-JMJD2C(1-420) H3K9me3 demethylation, DELFIA europium; 0.069% of 330,000 active; inhibition, % at 2.35 µM; Q9H3R0;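 active = more than half of a compound's replicate wells show inhibition beyond 50%, single wells judged on their own value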;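 note: signal counts dimethyl H3K9 product captured on neutravidin plate; 0% = median of DMSO wells and 100% = 0.3 times that DMSO median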
Target sequence (Q9H3R0 1-420 limits assumed): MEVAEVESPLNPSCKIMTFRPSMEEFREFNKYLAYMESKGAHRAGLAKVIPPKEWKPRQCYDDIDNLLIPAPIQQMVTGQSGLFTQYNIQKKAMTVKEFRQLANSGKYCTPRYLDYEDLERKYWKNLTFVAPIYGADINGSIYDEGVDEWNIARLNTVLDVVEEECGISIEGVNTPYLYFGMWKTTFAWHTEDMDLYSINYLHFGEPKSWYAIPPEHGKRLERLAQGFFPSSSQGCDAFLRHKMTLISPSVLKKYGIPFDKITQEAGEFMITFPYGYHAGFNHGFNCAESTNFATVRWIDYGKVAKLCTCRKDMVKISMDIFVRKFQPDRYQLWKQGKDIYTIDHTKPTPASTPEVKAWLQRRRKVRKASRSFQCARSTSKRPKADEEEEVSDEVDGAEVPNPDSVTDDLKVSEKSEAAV
DAX1 inh-1 – inhibits human nuclear receptor DAX1. P51843. HEK293 Gal4-DAX1 luciferase reporter, luminescence. inhibition, % at 6.75 µM. 0.99% of 340,000 active. AID 504766;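 active = inhibition above the mean over all tested compounds plus 3 SD, cut at about 4.2% in these data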;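 note: 0% = DAX1-transfected cells with DMSO and 100% = empty-vector control cells with DMSO; inhibition shows as a rise in luminescence from relieved DAX1 repression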
Target sequence (P51843 207-470 limits assumed): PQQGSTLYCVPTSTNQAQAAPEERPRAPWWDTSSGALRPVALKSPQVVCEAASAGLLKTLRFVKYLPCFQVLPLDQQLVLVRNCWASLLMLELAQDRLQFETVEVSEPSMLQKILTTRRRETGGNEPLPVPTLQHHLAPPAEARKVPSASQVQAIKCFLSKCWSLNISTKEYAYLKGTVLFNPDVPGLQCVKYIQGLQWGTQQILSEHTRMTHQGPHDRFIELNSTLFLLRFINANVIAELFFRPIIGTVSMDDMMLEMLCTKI
DAX1 inh-2 – blocks DAX1 repression of SF-1 activated StAR promoter. HEK293T StAR-luciferase reporter, SF-1/DAX-1 repression relief. inhibition, % at 6.8 µM. 1.1% of 370,000 active. AID 652010;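 active = inhibition above the mean over all tested compounds plus 3 SD, cut at about 3.6% in these data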;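 note: 0% = DAX-1 cells with DMSO and 100% = cells lacking DAX-1 with DMSO; higher inhibition means more luminescence from relief of DAX-1 repression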
SMARCA2 conf – SMARCA2 activation, confirmation screen; 30% of 3,500 active; activation, % at 9.1 µM; MG213 cells, MMTV-luciferase with dexamethasone, luminescence, overnight; MG213 cells expressing E1A, Rb sequestered; DMSO wells 0%, reference activator 100%; shares compounds with SMARCA2 activ;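 active = activation above its plate's cutoff, the mean activation of tested wells plus 3 SD, cut at about 7.9% in these data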
VP16 Luc act – GAL4-VP16 reporter activation counter-screen; shares compounds with SMARCA2 activ; HEK293 GAL4-VP16 pG5luc reporter, luciferase luminescence; scaled: DMSO wells 0%, SAHA wells 100%; activation, % at 9.1 µM; 41% of 3,500 active; AID 686939;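 active = activation above the solvent-only control well mean plus 3 SD, averaged across control plates, cut at about 5.2% in these data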
Starred values were filed as active, the others as inactive. Only some compounds are listed: those with a hit (about 3.2% of all), similar ones and a draw of the others.

Results for O=C1NC(=Nc2ccc3ccccc3c2)S/C1=C/c1ccco1 ?
SMARCA2 activ: 10*; NR2E3 ag-1: -3; NR2E3 ag-2: -56; JMJD2C inh: 14; DAX1 inh-1: 1; DAX1 inh-2: 0; SMARCA2 conf: 6; VP16 Luc act: 4

What do the screens show for `Cc1ccc(NC(=O)OC[C@@H]2CSCCS(=O)(=O)N2)cc1`?
SMARCA2 activ: 2; DAX1 inh-2: 2

Results for COC(=O)c1ccc(COc2ccccc2/C=C(\C#N)C(=O)Nc2ccc(C)cc2)cc1 ?
SMARCA2 activ: 8.2*; NR2E3 ag-1: 2; NR2E3 ag-2: -40; JMJD2C inh: 16; DAX1 inh-1: 3; DAX1 inh-2: 3.9*; SMARCA2 conf: -3; VP16 Luc act: 14*

Results for Cc1occc1C(=O)N/N=C/C=C/c1ccccc1[N+](=O)[O-] ?
SMARCA2 activ: 6; NR2E3 ag-1: -3; NR2E3 ag-2: -61; JMJD2C inh: 9; DAX1 inh-1: 0; DAX1 inh-2: 0

How did O=C(CSc1nc2ccccc2n1Cc1ccccc1Cl)N/N=C\c1cccc(Oc2ccccc2)c1 do in these assays?
SMARCA2 activ: -6; DAX1 inh-2: -1

Results for Cc1[nH]cnc1/C=N\NC(=O)c1cccc(S(=O)(=O)N(C)C)c1 ?
SMARCA2 activ: -1; DAX1 inh-2: 1

Results for OC(c1ccccc1)c1ncc(-c2ccc(Oc3ccccc3)cc2)[nH]1 (stereo not drawn) ?
SMARCA2 activ: 2; NR2E3 ag-2: -75; DAX1 inh-2: 1

What do the screens show for `Cc1csc(NC(=O)CSc2ccccc2F)n1`?
SMARCA2 activ: 8.4*; NR2E3 ag-1: 1; NR2E3 ag-2: 13; JMJD2C inh: 0; DAX1 inh-1: 1; DAX1 inh-2: 1; SMARCA2 conf: 2; VP16 Luc act: 4

How did C=CCN1C(=O)/C(=C/c2ccc(O)c(OC)c2)S/C1=N/c1nccs1 do in these assays?
SMARCA2 activ: 11*; NR2E3 ag-1: 4; NR2E3 ag-2: -15; JMJD2C inh: -5; DAX1 inh-1: 3; DAX1 inh-2: -1; SMARCA2 conf: 2; VP16 Luc act: 1

How did O=C(/C=C/c1ccc2c(c1)OCCO2)c1ccccc1 do in these assays?
SMARCA2 activ: 17*; NR2E3 ag-1: 2; NR2E3 ag-2: -126; JMJD2C inh: 3; DAX1 inh-2: 1; SMARCA2 conf: 10*; VP16 Luc act: 9.1*

How did CCCCN1C[C@@H]2CSCCS(=O)(=O)N2C1=O do in these assays?
SMARCA2 activ: -3; DAX1 inh-2: -1

Results for Cc1cnc(C(=O)Nc2nnc(C3CC3)s2)cn1 ?
SMARCA2 activ: 8.8*; NR2E3 ag-1: 1; NR2E3 ag-2: -27; JMJD2C inh: 5; DAX1 inh-1: 0; DAX1 inh-2: 1; SMARCA2 conf: -1; VP16 Luc act: 2

How did Cc1ccc2c(c1)N(CC(=O)NCC(C)c1ccccc1)C(=O)c1cccnc1O2 (stereo not drawn) do in these assays?
SMARCA2 activ: 12*; NR2E3 ag-1: -1; NR2E3 ag-2: -8; JMJD2C inh: 0; DAX1 inh-1: -1; DAX1 inh-2: -1; SMARCA2 conf: -3; VP16 Luc act: 0

Results for Cc1ccc(NC(=O)Cc2ccc(OC(F)F)cc2)c(S(=O)(=O)N2CCOCC2)c1 ?
SMARCA2 activ: -5; DAX1 inh-2: -2

What do the screens show for `CN1CCCC1CCNS(=O)(=O)c1ccc(Br)cc1` (stereo not drawn)?
SMARCA2 activ: -2; NR2E3 ag-1: -3; NR2E3 ag-2: -36; JMJD2C inh: -3; DAX1 inh-1: 2; DAX1 inh-2: -1

Results for O=C(NC1CC1)c1scc2c1OCCO2 ?
SMARCA2 activ: 8.2*; NR2E3 ag-1: -1; NR2E3 ag-2: -19; JMJD2C inh: 0; DAX1 inh-1: 1; DAX1 inh-2: 0; SMARCA2 conf: 4; VP16 Luc act: -1

Results for CCc1ccc(-n2nc3cc(C)c(N)cc3n2)cc1 ?
SMARCA2 activ: 11*; NR2E3 ag-1: -2; NR2E3 ag-2: -180; JMJD2C inh: 22; DAX1 inh-1: 4; DAX1 inh-2: 3; SMARCA2 conf: 5; VP16 Luc act: 13*

How did COC(=O)[C@]12C[C@H](CC(=O)NCc3ccc(OC)c(OC)c3)C(=O)N(Cc3ccco3)C1=C[C@H](COCc1ccccc1)O[C@@H]2C do in these assays?
SMARCA2 activ: -1; DAX1 inh-2: 1

How did COC(=O)[C@]12C[C@H](CC(=O)NCc3ccc(OC)c(OC)c3)C(=O)N(CCc3ccc(OC)c(OC)c3)C1=C[C@H](C(C)C)O[C@@H]2C1CC1 do in these assays?
SMARCA2 activ: -2; DAX1 inh-2: -1

How did COC(=O)CNC(=O)COC(=O)c1ccc(OC)c([N+](=O)[O-])c1 do in these assays?
SMARCA2 activ: 9.1*; NR2E3 ag-1: -2; NR2E3 ag-2: -6; JMJD2C inh: 0; DAX1 inh-1: 1; DAX1 inh-2: 0; SMARCA2 conf: -1; VP16 Luc act: -1

How did CN1CCN(c2ccc(NC(=O)Cc3ccccc3)cc2)CC1 do in these assays?
SMARCA2 activ: 2; NR2E3 ag-1: 1; NR2E3 ag-2: -35; JMJD2C inh: inactive; DAX1 inh-1: 4; DAX1 inh-2: 1

How did S=C(NCCNC(=S)Nc1ccccc1Cl)Nc1ccccc1Cl do in these assays?
SMARCA2 activ: -2; NR2E3 ag-1: 5; NR2E3 ag-2: -35; JMJD2C inh: -11; DAX1 inh-1: 0; DAX1 inh-2: 0

How did Cc1nc2ncccn2c1-c1csc(Nc2cccc(C(=O)O)c2)n1 do in these assays?
SMARCA2 activ: 1; NR2E3 ag-1: -4; NR2E3 ag-2: -19; JMJD2C inh: 0; DAX1 inh-1: 0; DAX1 inh-2: 0

How did NNC(=O)c1nnsc1-c1csnn1 do in these assays?
SMARCA2 activ: 9.1*; NR2E3 ag-2: -15; DAX1 inh-1: 4; DAX1 inh-2: 2; SMARCA2 conf: -1; VP16 Luc act: 0
